Only some compounds are listed: those with a hit (about 2.5% of all), similar ones and a draw of the others.
TCR CD3 inh = human TCR-CD3 binding inhibition; TAMRA-labeled TCR probe fluorescence, biochemical; inhibition, % at 9.4 µM; 360,000 tested, 0.37% active; AID 651800; in the data active = inhibition above about 19%;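 note: recombinant mutant TCR 2C K166C tagged with TAMRA read by polarization; 0% = receptor in buffer alone and 100% = receptor with positive control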
HTRA1 inhibitor = inhibitors of human serine peptidase HTRA1. recombinant HTRA1, FP-rhodamine activity-based probe, fluorescence polarization. inhibition, % at 5.96 µM. 340,000 tested, 0.5% active. Q92743. AID 504803; in the data active = inhibition above about 36%;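 note: 0% = enzyme with DMSO and 100% = wells lacking enzyme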
SIAE primary = blocks human sialic acid acetylesterase; Q9HAT2; SIAE FP-Rh probe binding, fluorescence polarization; inhibition, % at 9.66 µM; 370,000 tested, 0.69% active;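 active = inhibition above a cutoff: mean of compounds within the control limits plus 3 SD of those, cut at about 17% in these data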;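 note: 0% = plate median of compound wells and 100% = probe without SIAE protein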
PRMT1 FP inh = PRMT1 (human) inhibition, primary screen; Q99873; recombinant PRMT1, activity-based probe fluorescence polarization; inhibition, % at 2.79 µM; 370,000 tested, 1.3% active;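 active = inhibition above about 21% made by adding two undisclosed values, limit read from the data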
ABHD4 inh = inhibits mouse alpha/beta hydrolase domain 4. Q8VD66. purified mABHD4, FP-Rh probe fluorescence polarization. inhibition, % at 8.92 µM. 370,000 tested, 0.54% active;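 active = inhibition exceeding the mean over every tested compound plus 3 SD, cut at about 30% in these data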;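 note: 0% = plate median of compound wells and 100% = S159A mutant with DMSO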
Target sequence (Q8VD66 whole entry, looked up, the tested form may be a part): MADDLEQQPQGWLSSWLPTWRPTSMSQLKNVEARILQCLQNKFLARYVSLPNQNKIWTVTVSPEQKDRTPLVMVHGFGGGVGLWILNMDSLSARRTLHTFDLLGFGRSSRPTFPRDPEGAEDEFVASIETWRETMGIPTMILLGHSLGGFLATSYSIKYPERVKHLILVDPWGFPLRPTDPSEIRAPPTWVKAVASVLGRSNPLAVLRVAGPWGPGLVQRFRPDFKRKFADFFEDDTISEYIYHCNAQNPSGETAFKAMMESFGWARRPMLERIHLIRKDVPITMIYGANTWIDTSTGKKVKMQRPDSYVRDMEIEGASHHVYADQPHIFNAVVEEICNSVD
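Doses – 8.92 µM, single dose · Material – wild-type mouse ABHD4 protein · Replication – single well per compound (singlicate) · Measure – percent inhibition of probe binding, normalized to plate controls · Schedule – 45 min compound pre-incubation plus 60 min probe step, 25 °C · Detection – fluorescence polarization with parallel and perpendicular emission, 525/598 nm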
PRMT1 inh conf = PRMT1 (human) inhibition, FP confirmation; shares compounds with PRMT1 FP inh; recombinant His-PRMT1, activity-based probe fluorescence polarization; inhibition, % at 2.79 µM; 3,300 tested, 42% active; AID 687036;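 active = mean inhibition across replicates above the hit cutoff derived for the earlier primary screen, cut at about 22% in these data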
Active calls of the source: *; / = no result shown.

SMILES	TCR CD3 inh	HTRA1 inhibitor	SIAE primary	PRMT1 FP inh	ABHD4 inh	PRMT1 inh conf
N#Cc1c(-c2cccc(Br)c2)cc(-c2ccco2)[nH]c1=O	0.0	15.0	0.5	33.0*	10.6	10.0
O=[N+]([O-])c1cccc(NCCCN2CCC(C(O)(c3ccccc3)c3ccccc3)CC2)c1	/	/	1.5	0.1	14.8	/
CCCOc1ccc(N2C(=O)CC(NCCNc3ccc([N+](=O)[O-])cn3)C2=O)cc1 (centres undefined)	-3.2	-6.3	6.0	32.2*	2.9	4.3
CC(C)(C)c1ccc(-c2nnc(SCC(=O)Nc3ccc(Oc4ccccc4)cc3)n2Cc2ccco2)cc1	/	/	5.5	-1.8	0.0	/
CC(=O)N1CCN(C2=NC(=O)N(c3ccc(Br)cc3)C(=O)C2)CC1	/	/	2.7	1.1	5.9	/
COCCn1c2nc(=O)n(-c3ccccc3)c(=O)c-2nc2ccccc21	7.0	4.4	2.7	114.5*	4.7	112.7*
O=C1C=CC(=O)N1c1ccc2c(c1)C(NC(=O)C(F)(F)F)c1ccccc1-2 (centres undefined)	-10.1	-27.9	-18.4	91.2*	-0.9	86.5*
CN1CCN(c2ccc(C(=O)c3ccccc3)cc2[N+](=O)[O-])CC1	9.2	0.3	3.7	-2.5	0.7	/
CCCCCCSc1cccc(-c2nc3cc(C)ccn3c2NC2CCCCC2)c1	3.4	-5.8	0.4	-2.2	17.5	/
CC(=O)Nc1ccc(/C=N/NC(=O)c2cc(-c3ccco3)nc3ccccc23)cc1	2.2	-25.5	-75.5	3.4	-49.5	/
COc1cccc(NC(=O)N2CC[C@@H]3[C@H]2c2cc(-c4cccc(C#N)c4)ccc2N(C)[C@@H]3CO)c1	/	/	8.1	0.2	9.8	/
CCc1cc2c(=O)c(-c3nc4ccccc4n3C)c(C)oc2cc1OC(C)=O	4.4	10.2	-3.1	-3.4	-6.1	/
COc1ccc(CCN2C(=O)CN(Cc3ccccc3)CC2=O)cc1OC	2.8	3.4	6.0	1.2	-1.8	/
CSc1nc(SCC(=O)NCc2ccco2)c2c3c(sc2n1)COC(C)(C)C3	0.7	-4.0	-6.0	37.8*	-2.9	7.1
CCCOc1ccc(-c2nc(=S)[nH][nH]2)cc1	-4.0	3.8	-4.1	45.9*	1.5	11.8
Cc1ccc(NC(=O)c2ccc(=O)[nH]n2)cc1C	2.4	-4.7	0.1	-0.8	3.7	/
CCc1ccc(N2CC(C(=O)N/N=C/c3ccccc3OC)CC2=O)cc1 (centres undefined)	-7.5	-22.8	7.8	4.2	-3.0	/
CCn1c(SCC(=O)N(C)c2c(N)n(Cc3ccccc3)c(=O)[nH]c2=O)nc2ccccc21	-5.4	-4.7	0.6	26.6*	7.5	27.0*
O=C(O)CN1C(=O)/C(=C/c2ccc(N3CCCCC3)o2)SC1=S	-3.9	-4.4	-2.4	38.3*	8.2	37.2*
CCc1ccc(NC(=O)C(C)Sc2nc(-c3ccco3)c(C#N)c(=O)[nH]2)cc1 (centres undefined)	-2.8	-40.9	-12.7	25.8*	-13.6	38.5*
O=C(NCCCN1CCN(c2ccc(F)cc2)CC1)Nc1ccccc1	/	/	0.8	0.8	6.9	/
Cc1ccc2cc(CN(C(=O)c3ccco3)c3ccccc3)c(=O)[nH]c2c1	-6.2	2.8	-7.6	52.6*	-11.3	-6.2
O=C(NC1CCCCC1)C(c1ccc(C(F)(F)F)cc1)n1c(=O)c(-c2ccco2)nc2ccccc21 (centres undefined)	-0.5	/	-12.9	29.1*	-12.3	14.7
COc1cccc(-c2nc(NCc3cccnc3)c3ccccc3n2)c1O	-4.3	2.6	1.9	2.7	25.8	/
CCOC(=O)[C@]12CCCCC/C=C\1N(CCc1ccc(Cl)cc1)C(=O)[C@H]2CC(=O)NCCCCc1ccccc1	/	/	-7.9	3.6	-7.6	/
SMILES	TCR CD3 inh	HTRA1 inhibitor	SIAE primary	PRMT1 FP inh	ABHD4 inh	PRMT1 inh conf
COc1ccc(C(=O)Oc2ccc(C(=S)N3CCOCC3)cc2)cc1	7.8	-8.3	-10.5	57.2*	-5.6	2.0
Nc1nc(SCC(=O)c2cc3ccccc3o2)n[nH]1	-2.7	-2.2	-1.2	71.5*	-1.6	12.9
O=C(CSC1=NCCN1)C1COc2ccccc2O1 (centres undefined)	11.9	-6.8	0.4	33.9*	-0.4	42.1*
COC(=O)[C@]12CCCCC=C1N(Cc1ccc(OC)cc1)C(=O)[C@@H]2CC(=O)NCc1ccccc1	/	/	-5.8	5.7	5.3	/
CN(CCc1ccccn1)C1CC(=O)N(c2ccc(Cl)cc2)C1=O (centres undefined)	-1.5	2.6	-4.7	79.5*	0.6	16.1
COc1cc(CNc2ccc3[nH]c(=O)[nH]c3c2)ccc1OCC(=O)NC(C)(C)C	0.9	-0.8	4.6	6.0	5.1	/
Cc1csc(N/N=C/c2ccccc2F)n1	-42.0	4.2	1.2	20.0	15.4	/
COc1ccc(-c2c(C)c3ccc(O)cc3oc2=O)cc1OC	8.9	-1.6	-1.7	-4.4	-9.4	/
O=C1CC(N2CCC(O)(c3ccc(Cl)cc3)CC2)C(=O)N1 (centres undefined)	2.2	-4.9	-4.2	53.7*	-6.6	2.0
CC(C)NC(=O)c1sc2nc3c(c(-c4cccs4)c2c1N)CN(C)CC3	10.3	8.6	-1.9	38.5*	6.6	8.1
CCN(C(=O)CN1CCN(c2ccc(O)cc2)CC1)c1c(N)n(Cc2ccccc2)c(=O)[nH]c1=O	5.5	3.2	5.9	27.5*	17.1	9.4
O=C1N=C(N2CCCCC2)SC1=C1CCCCC1	-0.1	3.7	-0.7	7.9	9.2	/
CCOC(=O)[C@]12CCCC=C1N(Cc1ccc(OC)cc1)C(=O)[C@@H]2CC(=O)N1CCCCC1	/	/	7.6	1.2	3.8	/
O=C1CCC(c2ccccc2)c2ccccc21 (centres undefined)	10.0	/	5.7	-2.5	4.2	/
O=C(CSc1nnc(-c2cccnc2)n1Cc1ccco1)Nc1cc(Cl)ccc1F	/	/	-0.4	-0.9	3.4	/
CCn1c2ccccc2c2cc(NC(=O)c3ccc(Br)o3)ccc21	2.5	6.2	-2.2	30.9*	6.1	45.2*
Cc1ccc(-c2nc(C3CCCN(S(=O)(=O)c4ccc(Cl)s4)C3)no2)cc1 (centres undefined)	/	/	8.7	-4.7	-6.0	/
CCCOc1ccc(N2C(=O)CC(NCc3ccc(S(N)(=O)=O)cc3)C2=O)cc1 (centres undefined)	4.2	2.6	10.4	17.6	-1.4	/
Cc1cc(Br)cn2c(Cc3cccc(Cl)c3)c(-c3ccco3)nc12	6.6	/	-7.3	43.7*	14.4	18.3
CC1(C(=O)CSc2nc3ccccc3s2)CCC(=O)O1 (centres undefined)	10.9	5.7	5.7	28.9*	2.4	22.1*
C[C@H]1C2CC(OC(=O)NCc3ccccc3)C(C2)[C@H]2CCCCN21 (some centres undefined)	/	/	-5.5	1.0	2.6	/
CCOC(=O)c1c(C)[nH]c(O)c1C=Nc1ccc(C(F)(F)F)cc1	-4.6	61.9*	5.0	28.8*	11.3	14.4
COC(=O)C[C@H]1CC[C@H]2[C@@H](COc3ccc(NC(=O)Nc4ccccc4)cc3C(=O)N2C)O1	/	/	-0.4	1.3	-0.2	/
Cc1ccc(F)cc1NC(=O)CSCc1nc2sc(C)c(C)c2c(=O)[nH]1	8.9	-8.9	6.4	33.8*	5.6	37.6*
O=C1NC(=S)SC1=C1CCCCCC1	4.8	-4.5	3.3	32.2*	-3.7	-0.3
COC(=O)[C@]12C[C@H](CC(=O)N3CCOCC3)C(=O)N(Cc3cccc4ccccc34)C1=C[C@H](C(C)C)O[C@@H]2C1CC1	/	/	1.7	0.9	-0.7	/

Screening results as filed in PubChem BioAssay.
